Data set [1] can be described thus: folding enthalpy; higher = less favourable; fluorescence melt of hairpins on a sequencing array, two-state fit. To be noted: sodium 0.088 M. Put shortly:
(§1)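 Folding enthalpy and melting temperature come from bootstrapped two-state fits to Cy3 fluorescence of library hairpins carrying annealed Cy3 and quencher oligos on a sequenced MiSeq flow cell. Imaging was done in 50 mM Na-HEPES pH 8.0, 25 mM NaCl, stepping by 2.5 °C up to 60 °C, and signals were normalised to pre-quench Cy3 and to control constructs. Results of four replicates were combined by inverse variance, and fitted temperatures were raised by 9.35 °C to match UV melts.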

Data set [2] in a line: melting temperature; fluorescence melt of hairpins on a sequencing array, two-state fit, raised by 9.35 °C to match UV melts. The settings on record: sodium 0.088 M. The method in brief: as §1

As to GGCTCCGGAAACGAAGCC ((((.((....)).)))), the folding enthalpy in data set [1] is -40.4 kcal/mol. Moreover, the Tm in data set [2] was 50.7 °C.
Turning to GGCTCCGGAAACGGGGCC (((.(((....))).))), in data set [1], the folding enthalpy was -50.7 kcal/mol. Also, in data set [2], the Tm is 67.5 °C.
On to GGCTCTCGAAAGAGGGCC (((.(((....))).))), for which the folding enthalpy in data set [1] was -39.3 kcal/mol. Moreover, in data set [2], the Tm was found to be 64.7 °C.
For GGCTCTGCGAAAGCAGCC (((..(((....)))))), the folding enthalpy in data set [1] was -9.66 kcal/mol. In addition, the Tm in data set [2] stood at 40.6 °C.
On the same counts, the results for GGCTCTGGAAACAGAACC ((.((((....)))).)) are -35.1 kcal/mol and 42.3 °C.
Take GGCTCTGGAAACAGAGTC (.(((((....))))).): in data set [1], the folding enthalpy is -35.7 kcal/mol. In addition, in data set [2], the Tm came to 52.8 °C.
GGCTCTTCGAAAGAAGCC (((..(((....)))))): in data set [1], the folding enthalpy was -16.3 kcal/mol. Further, in data set [2], the Tm amounted to 37.6 °C.
As for GGCTGAGAAATCAGCC ((((((....)))))), the folding enthalpy in data set [1] was -34.3 kcal/mol. Besides, in data set [2], the Tm is 65.7 °C.
In the case of GGCTGCCGAAAGGCCGCC (((.(((....))).))), in data set [1], the folding enthalpy is -18.5 kcal/mol. The Tm in data set [2] worked out at 65 °C.
As to GGCTGCGAAAGCAAGGCC ((((((....)))..))), the folding enthalpy in data set [1] was -18.5 kcal/mol. Also, the Tm in data set [2] is 55.8 °C.
Consider GGCTGCGGAAACGCAACC ((.((((....)))).)), for which, in data set [1], the folding enthalpy is -22.3 kcal/mol. In data set [2], the Tm amounted to 54.7 °C.
For GGCTGCGGAAACGCGGTC (.(.(((....))).).), the folding enthalpy in data set [1] is -28.7 kcal/mol. For the same sequence, the Tm in data set [2] stood at 53.1 °C.
Consider GGCTGCGGAAACGTGGCC (((..((....))..))), for which the folding enthalpy in data set [1] is -45.6 kcal/mol. In addition, the Tm in data set [2] came out at 56.5 °C.
As for GGCTGGGGAAACCTAGCC ((((.((....)).)))), the folding enthalpy in data set [1] was -42.8 kcal/mol. For the same sequence, in data set [2], the Tm is 56.2 °C.
Consider GGCTGGTCGAAAGACGCC (((..(((....)))))), for which the folding enthalpy in data set [1] was -27 kcal/mol. Besides, in data set [2], the Tm is 52.1 °C.
On to GGCTGTGGAAACATAGCC ((((.((....)).)))), for which the folding enthalpy in data set [1] was -43.4 kcal/mol. Besides, in data set [2], the Tm amounted to 53.5 °C.
The like results for GGCTGTGGAAACATGGCC (((..((....))..))) were, in that order, -32.6 kcal/mol and 49.5 °C.
On the same counts, the results for GGCTGTGGAAACGTAGCC ((((..(....)..)))) are -29.9 kcal/mol and 48.9 °C.
On the same counts, the results for GGCTTAACGAAAGTTGCC (((..(((....)))))) are -21.8 kcal/mol and 45.5 °C.
With GGCTTAGAAATAAGCC ((((((....)))))), in data set [1], the folding enthalpy was -33.4 kcal/mol. The Tm in data set [2] is 55.4 °C.
As for GGCTTCCCGAAAGGGGCC (((..(((....)))))), in data set [1], the folding enthalpy was -17.7 kcal/mol. Moreover, the Tm in data set [2] was 48.2 °C.
As for GGCTTCCGAAAGGACGCC (((.(((....))).))), the folding enthalpy in data set [1] is -42 kcal/mol. For the same sequence, the Tm in data set [2] amounted to 57.2 °C.
With GGCTTCGAAAGAATAGCC ((((((....)))..))), the folding enthalpy in data set [1] is -27.6 kcal/mol. For the same sequence, the Tm in data set [2] is 45.3 °C.
Consider GGCTTCGGAAACGAAGTC (.(((((....))))).), for which the folding enthalpy in data set [1] is -30.1 kcal/mol. Moreover, in data set [2], the Tm turned out to be 53.5 °C.
Turning to GGCTTGCGAAAGCAGCC (((.(((....)))))), the folding enthalpy in data set [1] is -29.1 kcal/mol. Further, the Tm in data set [2] was determined as 65.3 °C.
For GGCTTGCGAAAGCAGGCC (((.(((....))).))), the folding enthalpy in data set [1] is -31.3 kcal/mol. Further, the Tm in data set [2] amounted to 69.2 °C.
On to GGCTTGCGAAAGCATGCC (((.(((....))).))), for which the folding enthalpy in data set [1] was -31.4 kcal/mol. For the same sequence, the Tm in data set [2] is 66.6 °C.
For the sequence GGCTTGGGAAACCAAACC ((.((((....)))).)), the folding enthalpy in data set [1] was -27.8 kcal/mol. In addition, the Tm in data set [2] turned out to be 41 °C.
For GGCTTGGGAAACCAAGTC (.(((((....))))).), the folding enthalpy in data set [1] was -29.4 kcal/mol. Also, the Tm in data set [2] was found to be 52.4 °C.
In the case of GGCTTTCGAAAGAAGGCC (((.(((....))).))), the folding enthalpy in data set [1] was -40.9 kcal/mol. Moreover, in data set [2], the Tm worked out at 56.7 °C.
Regarding GGCTTTCGAAAGAATGCC (((.(((....))).))), the folding enthalpy in data set [1] was -41 kcal/mol. Further, the Tm in data set [2] turned out to be 54.8 °C.
As to GGCTTTGGAAACGAAGCC (((((.(....).))))), the folding enthalpy in data set [1] is -43.6 kcal/mol. Further, the Tm in data set [2] came out at 54 °C.
Consider GGGAAAGGAAACTTCCCC (((.(((....))).))), for which, in data set [1], the folding enthalpy was -23.3 kcal/mol. Also, the Tm in data set [2] turned out to be 36.8 °C.
For GGGAAAGGAAACTTTCCC (((((((....))))))), the folding enthalpy in data set [1] was -47 kcal/mol. For the same sequence, the Tm in data set [2] was 57.7 °C.
On the same counts, the results for GGGAACCCGAAAGGGCCC (((..(((....)))))) are -15.4 kcal/mol and 45.9 °C.
On to GGGAACGAAAGTTAACCC ((((((....)))..))), for which, in data set [1], the folding enthalpy is -19.8 kcal/mol. Moreover, the Tm in data set [2] was determined as 35.1 °C.
For GGGAACGAAAGTTACCC ((((((....))).))), in data set [1], the folding enthalpy was -30 kcal/mol. Moreover, in data set [2], the Tm stood at 53.8 °C.

These data come from the array DNA melting data of Ke et al. (doi:10.1101/2024.01.08.574731).
